# MrgX1 PAM – human MrgX1 positive allosteric modulation, primary screen; MrgX1-HEK293, Fluo-4 calcium flux, FDSS; hits give high values; B-score at 10 µM; 0.63% of 310,000 active;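 active = plate-corrected calcium response at least 3 library SD above typical, normal starting fluorescence, not activating the receptor alone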;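 also: compound read alongside a low EC10 to EC30 dose of BAM8-22 agonist; peak minus trough fluorescence over baseline measured at the second addition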
# Target sequence (Q96LB2 whole entry, looked up): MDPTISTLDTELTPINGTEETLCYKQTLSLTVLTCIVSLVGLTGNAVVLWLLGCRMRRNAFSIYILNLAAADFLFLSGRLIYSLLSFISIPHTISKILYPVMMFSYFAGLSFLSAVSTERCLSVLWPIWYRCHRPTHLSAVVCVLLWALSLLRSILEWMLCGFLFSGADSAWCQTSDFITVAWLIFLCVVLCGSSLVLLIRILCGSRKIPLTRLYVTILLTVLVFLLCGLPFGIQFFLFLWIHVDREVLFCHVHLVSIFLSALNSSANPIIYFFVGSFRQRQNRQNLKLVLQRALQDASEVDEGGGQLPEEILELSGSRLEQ
# RGS4 act – RGS4 potentiation or activation; HEK293 M3R/inducible RGS4, carbachol calcium flux Fluo4; hits give low values; 0.92% of 310,000 active; AID 463111; B-score at 10 µM;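 active = B-score of the integrated calcium signal more than 4 SD below the library mean, with starting fluorescence not abnormally high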;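 also: negative B-score means reduced calcium response which marks RGS4 activation or potentiation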
#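 Assay system: HEK293 FlpIn-TREx cells, stable M3R, doxycycline-inducible RGS4 / Probe or stimulus: carbachol, ECmax concentration / Times: overnight RGS4 induction, 30 min dye load 37 °C, 20 min compound RT / Signal: kinetic calcium fluorescence imaging with Fluo4-AM dye, 2 µM / Measure: Agonist-evoked peak-minus-minimum fluorescence over baseline, integrated ratio, B score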
# MrgX1 ag – activates human MrgX1 receptor signaling. Q96LB2. MrgX1-HEK293 cells, Fluo-4 calcium fluorescence, agonist mode; hits give high values. B-score at 10 µM. 0.44% of 310,000 active. AID 588627;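 active = calcium response B-score plate-corrected fluorescence ratio at least 3 library SD, with starting fluorescence B-score inside 5 SD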
#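 Material: MrgX1-expressing HEK293 cells / Dosing: compound as first of three additions / Incubation: overnight seeding, then 1 h dark dye loading / Signal: Fluo-4 NW calcium fluorescence / Evaluation: B-scored fluorescence response ratio / Benchmarks: positive and negative control wells on each plate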
# RGS4 inh – human RGS4 inhibition; P49798; HEK293 M3R/RGS4 inducible, Fluo-4 calcium flux; hits give high values; triggered by carbachol at its EC20; B-score at 10 µM; 0.45% of 310,000 active; AID 463165;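 active = B-score, a plate-corrected calcium signal, over three deviations above library mean, with baseline fluorescence within five deviations of library mean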;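 also: RGS4 expression induced by doxycycline in cells with stable M3 receptor; B-score is computed from the integrated fluorescence ratio over baseline after carbachol; higher B-score means a larger calcium signal and so more RGS4 inhibition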
# Target sequence (P49798 whole entry, looked up): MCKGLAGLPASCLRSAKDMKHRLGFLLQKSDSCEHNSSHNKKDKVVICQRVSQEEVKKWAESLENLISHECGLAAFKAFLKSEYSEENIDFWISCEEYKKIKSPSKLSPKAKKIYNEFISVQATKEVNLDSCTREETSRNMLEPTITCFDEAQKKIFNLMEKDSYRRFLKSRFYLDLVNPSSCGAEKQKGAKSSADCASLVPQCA
# MrgX1 antag – antagonists of human MrgX1 receptor; MRGX1-HEK293 calcium flux, Fluo-4, BAM8-22 antagonism; hits give low values; B-score at 10 µM; 1.3% of 310,000 active; Q96LB2;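 active = calcium-response B-score plate-corrected more than 3 library SD below zero, starting fluorescence within 5 deviations, no agonist response on first addition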;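 also: peak minus trough fluorescence over baseline after final BAM8-22 challenge near maximal dose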
# RGS4 inh valid – RGS4 inhibitor validation; shares compounds with RGS4 inh; HEK293 M3R/RGS4, carbachol calcium Fluo-4 fluorescence; carbachol added at its EC20; 0 = buffer wells, 100 = carbachol control; calcium response, % at 10 µM; 65% of 1,700 active; AID 492999;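 active = duplicate-averaged calcium response above the buffer-only control mean plus 5 SD of those controls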;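 also: integrated fluorescence ratio F max minus min over baseline F0; higher response in RGS4-induced cells means RGS4 inhibition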
# M3R Ca ctr – counter-screen for RGS4 inhibitors: effect in non-induced cells; HEK293 M3R non-induced, carbachol calcium Fluo-4; submaximal (EC20) carbachol stimulus; buffer wells 0%, carbachol control wells 100%; AID 493000; 20% of 1,900 active; activity (percent), % at 10 µM; shares compounds with RGS4 inh; call rule not given here;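 also: RGS4 induction absent so cells express M3R without RGS4; higher means more calcium signal and flags a non-specific hit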
# M3R basal Ca ctr – signal in non-induced cells without carbachol, RGS4 inhibitor counter-screen; shares compounds with RGS4 inh; calcium response (agonist-mode artifact), % at 10 µM; 22% of 1,900 active; HEK293 M3R/RGS4 non-induced, Fluo-4 calcium, no carbachol; normalised: buffer wells 0%, carbachol wells 100%;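 active = duplicate-averaged calcium rise in uninduced cells above buffer wells' mean plus 5 SD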
# Numbers without * were called inactive; i = inactive; nt = no result given. Rows were chosen to be rich in hits. Some 3.5% of all compounds tested hit in one or more screens of this group.
SMILES,MrgX1 PAM,RGS4 act,MrgX1 ag,RGS4 inh,MrgX1 antag,RGS4 inh valid,M3R Ca ctr,M3R basal Ca ctr
CCOc1ccc(NCc2nnc(SCC(=O)Nc3cc(C)on3)n2-c2ccc(OC)cc2)cc1,i,i,i,7*,i,i,i,i
NC(=O)N/N=C/c1c(Sc2nnnn2-c2ccccc2)nc2ccccn2c1=O,i,i,i,12*,i,11%*,i,i
COc1ccc(OC)c(C(=O)NC(CC(N)=O)c2ccc(N3CCC(Cc4ccccc4)CC3)c([N+](=O)[O-])c2)c1 (stereo not drawn),i,i,i,i,i,nt,nt,nt
CSc1nc(-c2ccccc2)nn1C(=O)c1ccco1,i,i,i,i,i,i,i,i
COc1cccc(-c2csc(NC3OC(=O)c4c3ccc(OC)c4OC)n2)c1 (stereo not drawn),i,i,i,i,i,nt,i,i
CCC(c1n[nH]c(=S)n1-c1ccccc1)N(C)C (stereo not drawn),i,i,i,i,i,nt,nt,nt
CCOc1ccccc1/C=C(\C#N)C(=O)Nc1cccc(C(=O)O)c1,i,i,i,5*,i,14%*,i,i
NNc1nc(Nc2ccccc2)nc(N2CCCCC2)n1,i,i,i,i,i,i,i,i
Cc1cc(C)cc(NC(=O)C2CCN(S(=O)(=O)c3ccc4c(c3)NC(=O)C(C)S4)CC2)c1 (stereo not drawn),i,i,i,i,i,nt,nt,nt
C=CCOc1ccc(CN(C)C(=O)CNC(=O)c2ccc(-c3ccccc3)cc2)cc1,i,i,i,i,i,nt,nt,nt
CC(C)OP(=O)(OC(C)C)C1(NS(=O)(=O)c2ccc(Cl)cc2)C=C(Cl)C(=O)C(Cl)=C1,i,i,i,i,i,nt,nt,nt
Cc1cccc(NC(=O)CNC(=O)C23CC4CC(CC(Cl)(C4)C2)C3)n1,i,i,i,i,i,nt,nt,nt
CN(C)c1ccc(C(CNS(=O)(=O)c2ccc([N+](=O)[O-])cc2)N2CCCC2)cc1 (stereo not drawn),i,i,i,i,i,nt,nt,nt
COc1ccc(C2C(C#N)=C(N)Oc3cc(O)ccc32)cc1OC (stereo not drawn),i,i,i,i,i,nt,i,i
N#CC1=C2N=C(N)c3ccccc3N2C2=C(C(=O)CCC2)C1c1ccc(Cl)cc1 (stereo not drawn),i,i,i,7.5*,i,20%*,28%*,24%*
COc1ccc(C2=Nn3c(nnc3-c3ccccc3)SC2)cc1OC,i,i,i,i,i,nt,i,i
CCc1nnc(NC(=O)CCC(=O)NC2CCCC2)s1,i,i,i,i,i,nt,nt,nt
C/C(=N\NC(=O)c1ccc(O)cc1)c1cccc(NC(=O)c2ccccc2C)c1,i,i,i,i,i,nt,nt,nt
O=C(N/N=C/C(Br)=C/c1ccccc1)c1n[nH]c2c1CCC2,i,i,i,5.1*,i,18%*,i,i
c1cncc(CSc2nnc(-c3cccnc3)n2Cc2ccco2)c1,nt,i,nt,i,nt,nt,nt,nt
CC1(C)Cc2ccccc2C(/C(=N\Nc2cccc(Cl)c2)C(N)=O)=N1,i,i,i,6.6*,i,16%*,i,i
OCC(CO)(CO)N=Cc1cc(Br)ccc1O,i,i,i,5.8*,i,i,i,i
COc1ccc(C(=O)O)cc1NC(=S)NC(=O)c1ccc(-c2ccc(Cl)cc2)o1,nt,i,nt,4.8*,nt,i,i,i
COc1ccccc1N1CCN(C2CCCN(C(=O)CN3CCCCC3=O)C2)CC1 (stereo not drawn),i,i,i,i,i,nt,nt,nt
Cc1cc(C)n2nc(C(=O)Nc3nccs3)nc2n1,i,i,i,i,i,nt,nt,nt
SMILES,MrgX1 PAM,RGS4 act,MrgX1 ag,RGS4 inh,MrgX1 antag,RGS4 inh valid,M3R Ca ctr,M3R basal Ca ctr
COc1ccc(N2CC(C(=O)N/N=C/c3cc([N+](=O)[O-])ccc3O)CC2=O)cc1 (stereo not drawn),i,i,i,5*,i,5.0%*,i,i
Cc1[nH]n(-c2ccccc2)c(=O)c1C(C[N+](=O)[O-])c1ccc(Cl)cc1 (stereo not drawn),i,i,32*,10*,i,28%*,i,11%*
Cc1cccc(-n2c3nc(=O)[nH]c(=O)c-3cc3c(C)nn(-c4ccccc4)c32)c1C,i,i,i,7*,i,i,i,i
CC1CC(C)CN(CCCNC(=O)c2ccc3c(c2)ncn3C2CCCC2)C1 (stereo not drawn),i,i,i,i,i,nt,nt,nt
COc1cc2c(cc1OC)CN(C(=O)/C=C/c1cccs1)CC2,i,i,i,i,i,nt,nt,nt
COCCCNC(=O)C1c2ccccc2Oc2ccccc21,i,i,i,i,i,nt,nt,nt
COc1ccc(C2(O)CC3CCC(C2)N3c2cc(C)nc(-c3ccccc3)n2)cc1 (stereo not drawn),i,i,i,i,i,nt,nt,nt
COc1ccc(CN(CC(=O)NCc2ccc(F)cc2)C(=O)CCC(=O)Nc2nccs2)cc1,i,i,i,i,i,nt,nt,nt
Cc1nc2sc3c(=O)[nH]nnc3c2c(C)c1Br,i,i,i,i,i,nt,nt,nt
Cc1csc(NC(=O)CCC(=O)N(CC(=O)NC2CCCC2)Cc2ccccc2)n1,i,i,i,i,i,nt,nt,nt
Nc1n[nH]c(C2CC2)c1N=Nc1ccc(Cl)cc1,i,i,i,7*,i,6.5%*,i,i
O=C(Cc1ccc(Br)c2ccccc12)N/N=C/c1ccccn1,i,i,i,5*,i,62%*,i,i
COc1ccc(N2CCN(C(=O)CCc3nnc4ccc(N5CCCC5)nn34)CC2)cc1,i,i,i,i,i,nt,nt,nt
O=C1c2cccc3c(N4CCCCC4)ccc(c23)C(=O)N1CCO,i,i,i,i,i,nt,nt,nt
O=C1c2cccc3c([N+](=O)[O-])ccc(c23)C(=O)N1CCc1ccccn1,i,i,i,i,i,nt,nt,nt

# Compound activity: PubChem BioAssay, Johns Hopkins Ion Channel Center
